The record followed here is PubChem BioAssay.

The other results are listed elsewhere or left out. Calls of active or inactive are those of the source.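 The calls were made as follows, unless noted: active = current rise at least 3 SD above the untreated control mean in each of two repeat wells; inactive = the rest.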

Chain of Potassium voltage-gated channel subfamily KQT member 2 (Rattus norvegicus) (O88943 whole entry, looked up): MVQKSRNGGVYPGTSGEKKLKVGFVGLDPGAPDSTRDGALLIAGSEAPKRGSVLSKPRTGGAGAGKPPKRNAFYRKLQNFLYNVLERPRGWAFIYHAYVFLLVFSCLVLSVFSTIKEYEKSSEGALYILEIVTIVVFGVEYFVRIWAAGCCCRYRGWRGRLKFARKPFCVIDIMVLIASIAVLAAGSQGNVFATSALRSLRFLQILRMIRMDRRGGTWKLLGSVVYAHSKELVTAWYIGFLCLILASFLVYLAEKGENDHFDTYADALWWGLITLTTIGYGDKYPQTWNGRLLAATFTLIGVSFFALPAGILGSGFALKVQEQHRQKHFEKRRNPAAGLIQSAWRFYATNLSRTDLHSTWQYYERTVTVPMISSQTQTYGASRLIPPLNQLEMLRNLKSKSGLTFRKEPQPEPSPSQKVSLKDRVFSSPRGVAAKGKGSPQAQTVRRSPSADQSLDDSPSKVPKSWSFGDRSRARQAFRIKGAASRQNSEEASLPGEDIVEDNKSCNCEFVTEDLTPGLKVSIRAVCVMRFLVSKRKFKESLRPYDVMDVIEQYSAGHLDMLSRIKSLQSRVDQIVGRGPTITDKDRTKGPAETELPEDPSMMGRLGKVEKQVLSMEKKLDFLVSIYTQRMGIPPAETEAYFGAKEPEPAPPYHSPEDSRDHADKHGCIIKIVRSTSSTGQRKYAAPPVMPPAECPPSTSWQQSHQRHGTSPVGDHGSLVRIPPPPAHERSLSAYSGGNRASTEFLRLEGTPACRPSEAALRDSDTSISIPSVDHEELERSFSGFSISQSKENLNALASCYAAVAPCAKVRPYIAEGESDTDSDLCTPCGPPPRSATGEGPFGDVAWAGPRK
Chain of Potassium voltage-gated channel subfamily KQT member 1 (Homo sapiens) (P51787 whole entry, looked up): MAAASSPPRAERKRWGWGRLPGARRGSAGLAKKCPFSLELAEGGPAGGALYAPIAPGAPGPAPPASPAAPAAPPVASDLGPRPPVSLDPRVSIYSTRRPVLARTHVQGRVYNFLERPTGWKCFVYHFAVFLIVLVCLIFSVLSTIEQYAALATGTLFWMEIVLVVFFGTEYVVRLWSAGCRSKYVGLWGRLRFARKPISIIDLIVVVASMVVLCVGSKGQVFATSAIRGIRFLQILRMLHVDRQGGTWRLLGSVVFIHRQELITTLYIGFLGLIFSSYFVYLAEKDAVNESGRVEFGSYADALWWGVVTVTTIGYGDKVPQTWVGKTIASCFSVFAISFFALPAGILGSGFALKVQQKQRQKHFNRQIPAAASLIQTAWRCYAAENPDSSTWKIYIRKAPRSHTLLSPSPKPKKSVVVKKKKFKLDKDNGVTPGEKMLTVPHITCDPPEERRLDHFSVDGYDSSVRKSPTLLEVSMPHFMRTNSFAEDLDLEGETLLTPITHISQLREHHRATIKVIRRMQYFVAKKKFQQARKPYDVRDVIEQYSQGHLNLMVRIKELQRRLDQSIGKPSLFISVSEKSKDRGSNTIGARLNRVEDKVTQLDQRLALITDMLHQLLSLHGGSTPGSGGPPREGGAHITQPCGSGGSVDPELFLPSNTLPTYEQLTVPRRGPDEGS
Chain of Potassium voltage-gated channel subfamily E member 1 (Homo sapiens) + Potassium voltage-gated channel subfamily KQT member 1 (Homo sapiens) (P51787 whole entry, looked up): as the sequence (P51787 whole entry, looked up) above

The first assay concerns the target Potassium voltage-gated channel subfamily KQT member 2 (Rattus norvegicus) (UniProt O88943). In words: rat KCNQ2 channel potentiation, selectivity assay for KCNQ1 potentiator project, KCNQ2-CHO-K1 cells (AID 493009;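 active = mean duplicate potentiation above the buffer control mean plus 5 SD of buffer wells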;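 also: assay conditions were tuned for KCNQ1 rather than KCNQ2 modulators; signal is max minus min fluorescence divided by baseline after thallium stimulus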). Conditions: FluxOR thallium flux fluorescence, at 10 µM; active compounds read high, scaled: buffer 0, activator control 100.
`CCC1(C)Cc2c(sc3[nH]c(=S)n(Cc4ccccc4)c(=O)c23)CO1` (stereo unspecified): the potentiation was 388% (active).

For `Cc1cccc(NC(=S)NC(=O)c2ccc(Br)o2)c1`, the potentiation is 272% (active).

Take `CS(=O)(=O)c1sc(C(=O)NC(=S)Nc2ccc(OC(F)(F)F)cc2)c2c1C=CCC2`: the potentiation was 168% (active).

Consider `Oc1c(Cl)cc(Cl)cc1/C=N/c1ncn[nH]1`, for which the potentiation was 156% (active).

As for `CCn1c(O)c(N=NC2=NC(=O)CS2)c2cc(C)ccc21`, the potentiation was 310% (active).

Regarding `Cc1[nH][nH]c(=O)c1C(c1ccc(-c2ccc(Cl)cc2)o1)c1c(C)[nH][nH]c1=O`, the result was inactive.

As to `CCn1c(=S)[nH]c2sc3c(c2c1=O)CCCCC3`, the potentiation was 530% (active).

`CCn1c2ccccc2c2cc(NC(=O)CNC)ccc21`: the result was inactive.

As to `CCOC(=O)c1sc(=S)n2c1[nH]c(=O)c1ccc(C(=O)OC)cc12`, the potentiation is 351% (active).

For `CCOC(=O)c1c(NC(=S)NC)sc2c1CCCC2`, the potentiation is 289% (active).

For the compound `Cc1ccc(/C=N/NC(=O)c2cc3ccccc3cc2O)o1`, the potentiation is 506% (active).

Consider `CCc1ccc(NC(=O)C(=O)NNC(=O)c2cccs2)cc1`, for which the potentiation is 421% (active).

With `CC1=C/C(=N\OS(=O)(=O)c2ccccc2)C=CC1=O`, the outcome was inactive.

A further assay has as its target Potassium voltage-gated channel subfamily KQT member 1 (Homo sapiens) (UniProt P51787). In words: KCNQ1 channel current potentiators, confirmation, orthogonal assay for KCNQ1 potentiator project, IonWorks patch clamp, KCNQ1-CHO cells (AID 493184).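 As to current potentiation: percent change of the same well's current before compound addition so 0% = no change.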 Conditions: automated patch clamp current, at 10 µM; active compounds read high. An outline of the steps: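 Test system: KCNQ1-expressing CHO cells. Medium: pH 7.4 external bath. Probe or stimulus: voltage step from -90 mV holding to +40 mV, 2,000 ms. Compound: 10 µM final, single point. Detection: automated perforated-patch electrophysiology. Read-out: percent current increase versus pre-compound level. Repeats: two replicates.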
(Patch clamp records ionic current or voltage across a cell membrane.)
On to `CCC1(C)Cc2c(sc3[nH]c(=S)n(Cc4ccccc4)c(=O)c23)CO1` (stereo unspecified), for which the current potentiation was 15.1% (active).

Regarding `Cc1cccc(NC(=S)NC(=O)c2ccc(Br)o2)c1`, the result was inactive.

As to `CS(=O)(=O)c1sc(C(=O)NC(=S)Nc2ccc(OC(F)(F)F)cc2)c2c1C=CCC2`, the outcome was inactive.

Consider `Oc1c(Cl)cc(Cl)cc1/C=N/c1ncn[nH]1`, for which the result was inactive.

On to `CCn1c(O)c(N=NC2=NC(=O)CS2)c2cc(C)ccc21`, for which the outcome was inactive.

`Cc1[nH][nH]c(=O)c1C(c1ccc(-c2ccc(Cl)cc2)o1)c1c(C)[nH][nH]c1=O`: the result was inactive.

`CCn1c(=S)[nH]c2sc3c(c2c1=O)CCCCC3`: the outcome was inactive.

Turning to `CCn1c2ccccc2c2cc(NC(=O)CNC)ccc21`, the outcome was inactive.

Regarding `CCOC(=O)c1sc(=S)n2c1[nH]c(=O)c1ccc(C(=O)OC)cc12`, the result was inactive.

On to `CCOC(=O)c1c(NC(=S)NC)sc2c1CCCC2`, for which the result was inactive.

As to `Cc1ccc(/C=N/NC(=O)c2cc3ccccc3cc2O)o1`, the result was inactive.

In the case of `CCc1ccc(NC(=O)C(=O)NNC(=O)c2cccs2)cc1`, the outcome was inactive.

Regarding `CCn1cc(CN2CCC(C(=O)Nc3cccc(-c4cccc(Cl)c4)c3)CC2)cn1`, the outcome was inactive.

For `CC1=C/C(=N\OS(=O)(=O)c2ccccc2)C=CC1=O`, the result was inactive.

The next assay has the same target. As to the kind of experiment: KCNQ1 potassium channel inhibitors, confirmation, cell-based, Tl flux, duplicate (AID 588353;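 active = primary screen active, with duplicate mean exceeding buffer control mean plus 3 SD of buffer wells, cut at about 28% in these data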;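 also: 0% = buffer control ratio and 100% = XE991 inhibitor control ratio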). Particulars: KCNQ1 cell line, FluxOR thallium flux fluorescence; at 10 µM; active compounds read high. The gist of the method: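 System: stable KCNQ1-expressing CHO cell line; Reagent: Tl2SO4 plus K2SO4 stimulus, each 12.5 mM in 5x stock; Schedule: dye loading 90 min, compound 20 min, both room temperature; Measured by: thallium-sensitive FluxOR dye fluorescence; Read-out basis: percent inhibition of fluorescence change ratio, scaled buffer to XE991; Control set: buffer and XE991; Replication: duplicate.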
Take `S=C(NCc1ccc(Cl)cc1)NC12CC3CC(CC(C3)C1)C2`: the inhibition (as a rule, the change of the read-out against control, counted positive when it falls) was 143% (active).

Consider `Cc1ccc2nc(C)c3c(c2c1)N(c1ccccc1)CC3`, for which the inhibition was 46% (active).

For the compound `CC(=O)N(C1=C(Cl)C(=O)c2ccccc2C1=O)c1ccc(C(=O)O)cc1`, the inhibition is 158% (active).

`CCc1ccc(-c2nn(-c3ccccc3)cc2CSC(=N)N)cc1`: the inhibition was 126% (active).

With `FC(F)(F)c1cccc(NC(=S)Nc2cccc(Cl)c2)c1`, the inhibition was 112% (active).

System in another assay: not listed separately
As to the kind of experiment: thallium flux effects in parental CHO cells, counter-screen for KCNQ1 inhibitor project, cell-based, Tl flux (AID 588366;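 active = mean of duplicate thallium-flux fluorescence ratios in parental host cells more than 5 SD below the buffer control mean, cut at about 0.38 in these data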;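 also: ratio is peak minus minimum fluorescence divided by baseline fluorescence; actives read low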). Particulars: parental CHO-K1, FluxOR thallium flux fluorescence ratio; at 10 µM; active compounds read low; zero means no signal rise above baseline. The gist of the method: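 Assay system: CHO-K1 parental line without KCNQ1 | Reagent: K+/Tl+ depolarizing stimulus | Incubation: 90 min dye load, 20 min compound, room temperature | Technique: Kinetic FluxOR thallium-flux fluorescence, 10 s baseline plus 110 s | Evaluation: Peak-to-trough fluorescence change relative to baseline, duplicate mean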
On the technique in general: A counterscreen serves to expose hits that act by an unwanted route or on another target.
As to `S=C(NCc1ccc(Cl)cc1)NC12CC3CC(CC(C3)C1)C2`, the fluorescence ratio (Tl flux) is 0.521 (inactive).

For `Cc1ccc2nc(C)c3c(c2c1)N(c1ccccc1)CC3`, the fluorescence ratio (Tl flux) is 0.419 (inactive).

On to `CC(=O)N(C1=C(Cl)C(=O)c2ccccc2C1=O)c1ccc(C(=O)O)cc1`, for which the fluorescence ratio (Tl flux) was 0.205 (active).

For the compound `CCc1ccc(-c2nn(-c3ccccc3)cc2CSC(=N)N)cc1`, the fluorescence ratio (Tl flux) is 0.302 (active).

Regarding `FC(F)(F)c1cccc(NC(=S)Nc2cccc(Cl)c2)c1`, the fluorescence ratio (Tl flux) is 0.527 (inactive).

A further assay concerns the target Potassium voltage-gated channel subfamily KQT member 2 (Rattus norvegicus) (UniProt O88943). As to the kind of experiment: KCNQ2 channel inhibition, selectivity assay for KCNQ1 inhibitor project, cell-based (AID 651746;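 active = mean percent inhibition of the KCNQ2 thallium signal more than 5 SD above the buffer-only control wells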;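 as to inhibition: 0% = buffer control wells and 100% = XE-991 inhibitor control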). Conditions: KCNQ2 cells, FluxOR thallium flux fluorescence, at 10 µM; active compounds read high.
For `S=C(NCc1ccc(Cl)cc1)NC12CC3CC(CC(C3)C1)C2`, the compound was called inactive.

Turning to `Cc1ccc2nc(C)c3c(c2c1)N(c1ccccc1)CC3`, the inhibition is 83.7% (active).

With `CC(=O)N(C1=C(Cl)C(=O)c2ccccc2C1=O)c1ccc(C(=O)O)cc1`, the inhibition was 124% (active).

For `CCc1ccc(-c2nn(-c3ccccc3)cc2CSC(=N)N)cc1`, the inhibition was 114% (active).

Consider `FC(F)(F)c1cccc(NC(=S)Nc2cccc(Cl)c2)c1`, for which the result was inactive.

Another assay concerns the target Potassium voltage-gated channel subfamily E member 1 (Homo sapiens) + Potassium voltage-gated channel subfamily KQT member 1 (Homo sapiens) (UniProt P15382+P51787). In words: KCNQ1/KCNE1 channel inhibition, selectivity assay for KCNQ1 inhibitor project, CHO-K1 cells, thallium flux, FluxOR (AID 652147;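 active = mean percent inhibition of duplicate wells above the buffer-only control mean plus 3 SD of those controls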). Particulars: FluxOR thallium flux fluorescence, at 10 µM. An outline of the steps: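 Probe or stimulus: depolarizing thallium/potassium stimulus, 5x stock with 12.5 mM Tl2SO4 and K2SO4. System: KCNQ1/KCNE1 potassium channel-expressing cells, plated overnight. Timing: dye 90 min and compound 20 min at room temperature. Signal: kinetic FluxOR thallium-sensitive fluorescence, 1 Hz sampling, 150 s post-stimulus.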
For the compound `S=C(NCc1ccc(Cl)cc1)NC12CC3CC(CC(C3)C1)C2`, the outcome was inactive.

`Cc1ccc2nc(C)c3c(c2c1)N(c1ccccc1)CC3`: the result was inactive.

Take `CCc1ccc(-c2nn(-c3ccccc3)cc2CSC(=N)N)cc1`: the result was inactive.

`FC(F)(F)c1cccc(NC(=S)Nc2cccc(Cl)c2)c1`: the result was inactive.
